High-throughput results: PubChem BioAssay, Sanford-Burnham Center for Chemical Genomics
LMPTP inh – LMPTP phosphatase inhibitors, primary screen, biochemical, fluorescence intensity, uHTS; recombinant LMPTP-A, OMFP fluorogenic substrate; AID 651560, 2012; inhibition, % at 20 µM; Low molecular weight phosphotyrosine protein phosphatase (Homo sapiens), P24666; 360,000 tested, 0.22% active;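 active = compounds that cut the enzyme signal by at least half of the control window in the single-dose screen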;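 also: plate controls were DMSO wells with enzyme plus substrate for no effect and substrate without enzyme for full effect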
Target sequence (P24666 whole entry, looked up): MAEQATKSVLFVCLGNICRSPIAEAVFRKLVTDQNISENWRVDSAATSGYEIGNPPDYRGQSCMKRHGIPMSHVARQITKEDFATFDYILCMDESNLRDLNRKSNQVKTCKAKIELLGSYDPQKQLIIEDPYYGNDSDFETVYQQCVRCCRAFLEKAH
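Test system – LMPTP-A enzyme · Amount – LMPTP-A at 0.625 nM final in the reaction · Buffer or medium – Bis-Tris pH 6.0, DTT, detergent · Reagent – OMFP 400 µM · Doses – single 20 µM dose · Schedule – reaction 50 min, room temperature, dark · Detection – fluorescence intensity of OMFP turnover product · Evaluation – percent inhibition versus substrate-only and uninhibited controls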
NadD block – inhibitors of S. aureus NadD, primary screen, biochemical, colorimetric, uHTS | purified NadD enzyme, colorimetric absorbance read-out | inhibition, % at 20 µM | 360,000 tested, 0.78% active; in the data active = inhibition above about 26%
STEP block – STEP phosphatase inhibitors, primary screen, biochemical, fluorescence intensity, uHTS; Tyrosine-protein phosphatase non-receptor type 5 (Homo sapiens), P54829; recombinant STEP, OMFP fluorogenic substrate; inhibition, % at 20 µM; 360,000 tested, 0.25% active; AID 588621, 2011;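 active = inhibition at 20 µM, scaled per plate between control wells, above about 37%, limit read from the data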;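 also: 0% = DMSO with enzyme and substrate and 100% = substrate only without enzyme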
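material = STEP tyrosine phosphatase | reagent = fluorogenic phosphatase substrate OMFP at 25 µM final | doses = single compound dose of 20 µM, 1% DMSO final | schedule = 20 min reaction, room temperature, in the dark | measured by = fluorescence, 480/540 nm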
DNMT1 inh – human DNMT1 methyltransferase inhibitors, primary screen, biochemical, molecular beacon, fluorescence, HinP1I cleavage, uHTS; 360,000 tested, 0.83% active; AID 588458, 2011; DNA (cytosine-5)-methyltransferase 1 (Homo sapiens), P26358; inhibition (reported as % activation of signal), % at 10 µM; in the data active = inhibition above about 50%
SUMO1 PPI mod – modulators of SUMO1 protein-protein interactions, primary screen, biochemical, uHTS. Small ubiquitin-related modifier 1 (Homo sapiens), P63165. SUMO1 binding to a labelled peptide, TR-FRET, 1 h. inhibition, % at 20 µM. 360,000 tested, 0.33% active. AID 602429, 2012; in the data active = inhibition above about 37%
Target sequence (P63165 whole entry, looked up): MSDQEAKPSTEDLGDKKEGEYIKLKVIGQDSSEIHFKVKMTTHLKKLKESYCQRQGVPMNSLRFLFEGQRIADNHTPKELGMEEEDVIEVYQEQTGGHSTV
Scp-1 inhibitor – Scp-1 phosphatase inhibitors, primary screen, biochemical, colorimetric, uHTS. Carboxy-terminal domain RNA polymerase II polypeptide A small phosphatase 1 (Homo …. Recombinant Scp1, phosphopeptide, malachite green phosphate absorbance. inhibition, % at 20 µM. 340,000 tested, 0.88% active. AID 493091, 2011;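 active = inhibition above about 50% at 20 µM, limit read from the data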;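 also: plate controls were DMSO wells with enzyme for no effect and wells lacking enzyme for full effect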
Target sequence (Q9GZU7 76-261 limits assumed): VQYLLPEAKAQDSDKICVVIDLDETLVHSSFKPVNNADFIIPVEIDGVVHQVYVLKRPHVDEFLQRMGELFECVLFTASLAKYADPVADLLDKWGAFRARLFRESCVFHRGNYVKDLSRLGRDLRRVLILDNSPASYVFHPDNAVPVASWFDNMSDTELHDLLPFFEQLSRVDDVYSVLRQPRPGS
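Times: enzyme reaction 45 min at room temperature, colour 5 min, stabilisation 30 min. Material: SCP-1 catalytic fragment, aa 76-261. Medium: Acidic Tris acetate buffer with magnesium and detergent. Signal: colorimetric free-phosphate detection, absorbance 630 nm. Read-out basis: % inhibition of SCP-1 phosphate liberation. Reagent: Phosphorylated 17-residue peptide substrate.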
NadD inh conf – inhibitors of S. aureus NadD, confirmation, biochemical, colorimetric, single concentration. 2,000 tested, 13% active. shares compounds with NadD block. purified S. aureus NadD, colorimetric enzyme assay. AID 624309, 2012. inhibition, % at 20 µM; in the data active = inhibition mostly above about 42%, no sharp cut-off; inactive = mostly below about 42%
An asterisk follows results filed as active. Most compounds without a hit are left out; they make up all but 2.3% or so of the library.

How did Cc1ccc(-c2csc(/C=C3\SC(C)C(=O)N3CC(=O)Nc3ccccc3F)n2)cc1 (configuration not stated) do in these assays?
LMPTP inh: 2.4; NadD block: 31.9*; STEP block: 4.4; DNMT1 inh: 16.6; SUMO1 PPI mod: 0.7; Scp-1 inhibitor: -5.4; NadD inh conf: 14.6

How did CN(C)N1C(N)=C(C#N)C(c2ccc3c(c2)OCO3)C2=C1CCCC2=O (configuration not stated) do in these assays?
LMPTP inh: -0.7; NadD block: 0.2; STEP block: -1.9; DNMT1 inh: -0.3; SUMO1 PPI mod: 6.2; Scp-1 inhibitor: -6.0

What do the screens show for `CCC(C)n1c(=O)c(C(=O)Nc2ccccc2S(N)(=O)=O)c(O)c2ccccc21` (configuration not stated)?
LMPTP inh: 1.5; NadD block: 33.4*; STEP block: 2.9; DNMT1 inh: -0.4; SUMO1 PPI mod: -2.0; Scp-1 inhibitor: -7.2; NadD inh conf: 64.1*

Results for Cc1ccccc1CSCC1Nc2ccc(C(=O)NCCc3ccccc3)cc2NC1=O (configuration not stated) ?
LMPTP inh: 1.5; NadD block: 44.7*; STEP block: -9.9; DNMT1 inh: -9.1; SUMO1 PPI mod: -6.6; NadD inh conf: 74.3*

How did COc1cc2c(cc1OC)C1(Nc3c-2c(Cc2ccccc2)nn3-c2ccccc2)C(=O)Nc2ccccc21 (configuration not stated) do in these assays?
LMPTP inh: 4.0; NadD block: 44.7*; STEP block: 3.0; DNMT1 inh: -19.7; SUMO1 PPI mod: 3.0; Scp-1 inhibitor: 6.4; NadD inh conf: 40.9

Results for CCOC(=O)c1c(-c2ccc(C)cc2)csc1NC(=O)/C(C#N)=C/c1ccc(O)c(OC)c1 ?
LMPTP inh: -0.2; NadD block: 58.7*; STEP block: -0.1; DNMT1 inh: 8.4; SUMO1 PPI mod: 10.8; Scp-1 inhibitor: 4.5; NadD inh conf: 41.1

How did COc1ccc(CCC(=O)NC(C)C2CCCO2)cc1 (configuration not stated) do in these assays?
LMPTP inh: -3.6; NadD block: -1.0; STEP block: -2.9; DNMT1 inh: -0.1; SUMO1 PPI mod: 0.0; Scp-1 inhibitor: -7.3

How did CCN(CC)S(=O)(=O)c1ccc(C(=O)/C=C/c2ccc(-c3ccc([N+](=O)[O-])cc3)o2)cc1 do in these assays?
LMPTP inh: 5.0; NadD block: 51.7*; STEP block: 4.5; DNMT1 inh: 17.4; SUMO1 PPI mod: -11.3; Scp-1 inhibitor: -27.2; NadD inh conf: 9.1

Results for CC(=O)Nc1ccc(CNc2nc(NC(C)C)nc3cc(-c4ccccc4)sc23)cc1 ?
LMPTP inh: 5.4; NadD block: 22.3; STEP block: 8.5; DNMT1 inh: -25.1; SUMO1 PPI mod: -16.7

What do the screens show for `Cc1ccccc1-n1c(SCC(=O)N/N=C/C=C/c2ccccc2[N+](=O)[O-])nc2ccccc2c1=O`?
LMPTP inh: 3.4; NadD block: 32.7*; STEP block: -1.0; DNMT1 inh: -11.1; SUMO1 PPI mod: -5.9; Scp-1 inhibitor: -3.1; NadD inh conf: 17.9

Results for Cc1oc(S(=O)(=O)N2CCCCC2)cc1NC(=O)Nc1ccc(F)cc1 ?
LMPTP inh: -0.8; NadD block: -3.9; STEP block: 4.0; DNMT1 inh: -1.7; SUMO1 PPI mod: 6.2; Scp-1 inhibitor: -10.7

What do the screens show for `CCOc1cccc(=O)c2c(C)n(Cc3ccccc3)c(C)c12`?
LMPTP inh: -2.4; NadD block: -4.9; STEP block: 0.4; DNMT1 inh: -2.7; SUMO1 PPI mod: -1.4; Scp-1 inhibitor: -6.7

What do the screens show for `Cc1ccc(N2C(=O)CC(N(CCc3ccccc3)C(=S)Nc3ccc(N(C)C)cc3)C2=O)cc1` (configuration not stated)?
LMPTP inh: 3.3; NadD block: 37.4*; STEP block: -2.4; DNMT1 inh: -10.1; SUMO1 PPI mod: 1.2; Scp-1 inhibitor: 0.8; NadD inh conf: 35.3*

What do the screens show for `O=C1c2ccc(-c3ccc(Cl)c(C(F)(F)F)c3)cc2S(=O)(=O)c2cccc(C(=O)N3CCN(c4ccc(Cl)cn4)CC3)c21`?
LMPTP inh: 3.5; NadD block: 54.6*; STEP block: 5.6; DNMT1 inh: -3.3; SUMO1 PPI mod: -6.0; Scp-1 inhibitor: 3.5; NadD inh conf: 7.2

How did CCOC(=O)c1ccc(-n2c(O)c(/C=N/NC(=O)C3COc4ccccc4O3)c3ccccc3c2=O)cc1 (configuration not stated) do in these assays?
LMPTP inh: 2.4; NadD block: 31.1*; STEP block: 1.6; DNMT1 inh: -11.1; SUMO1 PPI mod: -1.1; Scp-1 inhibitor: -13.1; NadD inh conf: 41.2

What do the screens show for `Cc1ccc(S(=O)(=O)N(C(=O)c2ccncc2)c2ccc3oc4c(c3c2)CCCC4)cc1[N+](=O)[O-]`?
LMPTP inh: 2.2; NadD block: 34.6*; STEP block: 3.0; DNMT1 inh: -8.7; SUMO1 PPI mod: -4.0; Scp-1 inhibitor: 11.9; NadD inh conf: 16.8

Results for O=P(CCO)(c1ccccc1)c1ccccc1 ?
LMPTP inh: -0.2; NadD block: 2.0; STEP block: 0.4; DNMT1 inh: -0.8; SUMO1 PPI mod: 0.7; Scp-1 inhibitor: -5.0

What do the screens show for `O=C(NCc1cccc(OC(F)(F)F)c1)c1cccc2c1C(=O)c1ccc(-c3ccc(F)cc3OCc3ccccc3)cc1S2(=O)=O`?
LMPTP inh: 3.0; NadD block: 48.2*; STEP block: 2.2; DNMT1 inh: 3.4; SUMO1 PPI mod: -40.6; Scp-1 inhibitor: -14.6; NadD inh conf: 33.3

Results for Cc1ccc(NC(=O)C(=O)NCc2ccc(/C=C(/C#N)C(=O)NCc3cccnc3)o2)cc1C ?
LMPTP inh: 2.4; NadD block: 10.8; STEP block: 0.9; DNMT1 inh: -4.2; SUMO1 PPI mod: -5.9; Scp-1 inhibitor: -8.2

How did NC(=O)CCC(C(=O)O)N1C(=O)C2C3CCC(C3)C2C1=O (configuration not stated) do in these assays?
LMPTP inh: -1.1; NadD block: -1.6; STEP block: -0.1; DNMT1 inh: 5.0; SUMO1 PPI mod: -1.3
